# Experimental data from ChEMBL document CHEMBL1122008, “Lipophilic 5'-(alkyl phosphate) esters of 1-beta-D-arabinofuranosylcytosine and its N4-acyl and 2,2'-anhydro-3'-O-acyl derivatives as potential prodrugs” (1982).
# Key:
# Format in all cases: functional
# B16 = test: Growth inhibition of B16 mouse melanoma cells in culture was determined; details: read-out: ID50 (the source's name)
# Outline: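 B16 mouse melanoma monolayers in McCoy's 5A with 10% whole fetal calf serum, streptomycin and penicillin, 37 °C, 5% CO2. Drugs were dissolved in 0.05 M pH 7.4 potassium phosphate buffer or Me2SO and dosed at regularly spaced concentrations, generally 10^-7 to 10^-3 M. Cells were counted after 48 h; ID50 versus untreated controls was read from dose–response curves, triplicate.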
# L1210 = test: Growth inhibition of cultured L1210 mouse leukemia cells was determined; details: read-out: ID50 (the source's name)
# Outline: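 L1210 mouse leukemia cells in suspension in Eagle's MEM with 15% whole (non-dialyzed, non-heat-inactivated) fetal calf serum, antibiotics and 0.05 mM 2-mercaptoethanol, 37 °C, 5% CO2. Drugs in pH 7.4 phosphate buffer or Me2SO, generally 10^-7 to 10^-3 M. Coulter cell counts at 48 h; ID50 relative to untreated controls from dose–response curves, triplicate.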
# Mus musculus [1] = test: Antitumor activity against L1210 leukemia in mice (Percent increase in life span.) at the dose of 260 mg/kg
# Outline: (§1)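 Male B6D2F1J mice, groups of 5–9, inoculated ip with 10^5 L1210 cells on day 0. Dosing starts day 1 on a qd×5 or q4d(2,6) schedule. Vehicles are sterile water, pH 7.4 0.05 M potassium phosphate buffer, or 0.4% Tween 80/0.5% CMC/0.9% benzyl alcohol/0.9% saline. %ILS = (T/C − 1)×100 from median survival. Weights taken days 1 and 7.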
# Mus musculus [2] = test: Antitumor activity against L1210 leukemia in mice (Average 7-day weight change) at the dose of 390 mg/kg
# Outline: (§2)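 Male B6D2F1J mice, groups of five to nine, inoculated ip with 10^5 L1210 cells on day 0. Drug treatment started day 1 on qd×5 or q4d(2,6) schedule. Vehicles: ara-C in sterile water; the n-butyl phosphate ester in 0.05 M pH 7.4 potassium phosphate buffer; others as suspensions in 0.4% Tween 80/0.5% low-density CMC/0.9% benzyl alcohol/0.9% saline. Mice weighed days 1 and 7; 7-day weight change given as g/mouse and %.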
# Mus musculus [3] = test: Antitumor activity against L1210 leukemia in mice (Average 7-day weight change) at the dose of 260 mg/kg; outline: as §2
# Mus musculus [4] = test: Antitumor activity against L1210 leukemia in mice (Average 7-day weight change) at the dose of 130 mg/kg; outline: as §2
# Mus musculus [5] = test: Antitumor activity against L1210 leukemia in mice (Average 7-day weight change (%)) at the dose of 260 mg/kg; outline: as §2
# Mus musculus [6] = test: Antitumor activity against L1210 leukemia in mice (Average weight per mouse on day 1.) at the dose of 260 mg/kg
# Outline: (§3)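 Male B6D2F1J mice (5–9 per group) received 10^5 L1210 cells i.p. on day 0 and drug from day 1, given qd×5 or q4d(2,6). Vehicles were sterile water, 0.05 M potassium phosphate pH 7.4, or 0.4% Tween 80/0.5% CMC/0.9% benzyl alcohol/0.9% saline. Read-out is average body weight per mouse (g) on day 1.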
# Mus musculus [7] = test: Antitumor activity against L1210 leukemia in mice (Average weight per mouse on day 1.) at the dose of 130 mg/kg; outline: as §3
# Mus musculus [8] = test: Antitumor activity against L1210 leukemia in mice (Average 7-day weight change (%)) at the dose of 390 mg/kg; outline: as §2
# Mus musculus [9] = test: Antitumor activity against L1210 leukemia in mice (Average 7-day weight change (%)) at the dose of 130 mg/kg; outline: as §2
# Mus musculus [10] = test: Antitumor activity against L1210 leukemia in mice (Average weight per mouse on day 1.) at the dose of 390 mg/kg; outline: as §3
# Mus musculus [11] = test: Antitumor activity against L1210 leukemia in mice (Percent increase in life span.) at the dose of 390 mg/kg; outline: as §1
# Mus musculus [12] = test: Antitumor activity against L1210 leukemia in mice (Percent increase in life span.) at the dose of 130 mg/kg; outline: as §1
# Mus musculus [13] = test: Antitumor activity against L1210 leukemia in mice (Average 7-day weight change (%)) at the dose of 115 mg/kg; outline: as §2
# Mus musculus [14] = test: Antitumor activity against L1210 leukemia in mice (Average 7-day weight change (%)) at the dose of 460 mg/kg; outline: as §2
# Mus musculus [15] = test: Antitumor activity against L1210 leukemia in mice (Percent increase in life span.) at the dose of 460 mg/kg (mice surviving 20 or more days); outline: as §1
# Mus musculus [16] = test: Antitumor activity against L1210 leukemia in mice (Average weight per mouse on day 1.) at the dose of 460 mg/kg; outline: as §3
# Mus musculus [17] = test: Antitumor activity against L1210 leukemia in mice (Average weight per mouse on day 1.) at the dose of 230 mg/kg; outline: as §3
# Mus musculus [18] = test: Antitumor activity against L1210 leukemia in mice (Percent increase in life span.) at the dose of 230 mg/kg; outline: as §1
# Mus musculus [19] = test: Antitumor activity against L1210 leukemia in mice (Average 7-day weight change (%)) at the dose of 230 mg/kg; outline: as §2
# Mus musculus [20] = test: Antitumor activity against L1210 leukemia in mice (Average 7-day weight change) at the dose of 115 mg/kg; outline: as §2
# Mus musculus [21] = test: Antitumor activity against L1210 leukemia in mice (Percent increase in life span.) at the dose of 115 mg/kg; outline: as §1
# Mus musculus [22] = test: Antitumor activity against L1210 leukemia in mice (Average 7-day weight change) at the dose of 460 mg/kg; outline: as §2
# Mus musculus [23] = test: Antitumor activity against L1210 leukemia in mice (Average weight per mouse on day 1.) at the dose of 115 mg/kg; outline: as §3
# Mus musculus [24] = test: Antitumor activity against L1210 leukemia in mice (Average 7-day weight change) at the dose of 230 mg/kg; outline: as §2
# Mus musculus [25] = test: Antitumor activity against L1210 leukemia in mice (Average 7-day weight change (%)) at the dose of 267 mg/kg; outline: as §2
# Mus musculus [26] = test: Antitumor activity against L1210 leukemia in mice (Percent increase in life span.) at the dose of 200 mg/kg (mice surviving 20 or more days); outline: as §1
# Mus musculus [27] = test: Antitumor activity against L1210 leukemia in mice (Average 7-day weight change) at the dose of 200 mg/kg; outline: as §2
# Mus musculus [28] = test: Antitumor activity against L1210 leukemia in mice (Percent increase in life span.) at the dose of 267 mg/kg (mice surviving 20 or more days); outline: as §1
# Mus musculus [29] = test: Antitumor activity against L1210 leukemia in mice (Average 7-day weight change (%)) at the dose of 200 mg/kg; outline: as §2
# Mus musculus [30] = test: Antitumor activity against L1210 leukemia in mice (Average 7-day weight change) at the dose of 267 mg/kg; outline: as §2
# Mus musculus [31] = test: Antitumor activity against L1210 leukemia in mice (Average weight per mouse on day 1.) at the dose of 200 mg/kg; outline: as §3
# Mus musculus [32] = test: Antitumor activity against L1210 leukemia in mice (Average 7-day weight change (%)) at the dose of 113 mg/kg; details: dose 133 mg/kg; in the assay text read “133 mg/kg” for “113 mg/kg”; outline: as §2
# Mus musculus [33] = test: Antitumor activity against L1210 leukemia in mice (Average 7-day weight change) at the dose of 113 mg/kg; outline: as §2
# Mus musculus [34] = test: Antitumor activity against L1210 leukemia in mice (Percent increase in life span.) at the dose of 113 mg/kg; outline: as §1
# Mus musculus [35] = test: Antitumor activity against L1210 leukemia in mice (Average weight per mouse on day 1.) at the dose of 113 mg/kg; outline: as §3
# Mus musculus [36] = test: Antitumor activity against L1210 leukemia in mice (Average weight per mouse on day 1.) at the dose of 267 mg/kg; outline: as §3
smiles,measurement,setting,value
CCCCCCCCOP(=O)(O)OC[C@H]1O[C@@H](n2ccc(N)nc2=O)[C@@H](O)[C@@H]1O,IC50,B16,360 µM
same,IC50,L1210,11 µM
CCCCCCCCCCCCCCCCOP(=O)(O)OC[C@H]1O[C@@H](n2ccc(N)nc2=O)[C@@H](O)[C@@H]1O,IC50,L1210,11 µM
CCCCCCOP(=O)(O)OC[C@H]1O[C@@H](n2ccc(N)nc2=O)[C@@H](O)[C@@H]1O,IC50,L1210,7.8 µM
CCOP(=O)(O)OC[C@H]1O[C@@H](n2ccc(N)nc2=O)[C@@H](O)[C@@H]1O,IC50,B16,70 µM
same,IC50,L1210,4 µM
Nc1ccn([C@@H]2O[C@H](COP(=O)(O)OCC(O)CO)[C@@H](O)[C@@H]2O)c(=O)n1 (stereo partly drawn),IC50,B16,26 µM
same,IC50,L1210,0.65 µM
Nc1ccn([C@@H]2O[C@H](COP(=O)(O)OCC(O)COCc3ccccc3)[C@@H](O)[C@@H]2O)c(=O)n1 (stereo partly drawn),IC50,B16,25 µM
same,IC50,L1210,1 µM
CCCCCCCCCCCCCCCC(=O)O[C@H]1[C@@H]2Oc3nc(=N)ccn3[C@@H]2O[C@@H]1COP(=O)(O)OCCCC,ILS at 260 mg/kg,Mus musculus [1],62%
same,Weight change,Mus musculus [2],-1.6 g mouse-1
same,Weight change,Mus musculus [3],0.9 g mouse-1
same,Weight change,Mus musculus [4],0.9 g mouse-1
same,Weight change,Mus musculus [5],4%
same,Average weight,Mus musculus [6],22.8 g mouse-1
same,Average weight,Mus musculus [7],23 g mouse-1
same,Weight change,Mus musculus [8],-7%
same,Weight change,Mus musculus [9],4%
same,Average weight,Mus musculus [10],24.5 g mouse-1
same,ILS at 390 mg/kg,Mus musculus [11],74%
same,ILS at 130 mg/kg,Mus musculus [12],62%
CCCCCCCCCCCCCCCC(=O)O[C@H]1[C@@H]2Oc3nc(=N)ccn3[C@@H]2O[C@@H]1COP(=O)(O)OCCCCCC,Weight change,Mus musculus [13],10%
same,Weight change,Mus musculus [14],14%
same,ILS at 460 mg/kg,Mus musculus [15],75%
same,Average weight,Mus musculus [16],19.8 g mouse-1
same,Average weight,Mus musculus [17],22.2 g mouse-1
same,ILS at 230 mg/kg,Mus musculus [18],37%
same,Weight change,Mus musculus [19],8%
same,Weight change,Mus musculus [20],2 g mouse-1
same,ILS at 115 mg/kg,Mus musculus [21],25%
same,Weight change,Mus musculus [22],2.8 g mouse-1
same,Average weight,Mus musculus [23],20.6 g mouse-1
same,Weight change,Mus musculus [24],1.8 g mouse-1
CCCCCCCCCCCCCCCC(=O)O[C@H]1[C@@H]2Oc3nc(=N)ccn3[C@@H]2O[C@@H]1COP(=O)(O)OCCOCC,Weight change,Mus musculus [25],-16%
same,ILS at 200 mg/kg,Mus musculus [26],137%
same,Weight change,Mus musculus [27],-4 g mouse-1
same,ILS at 267 mg/kg,Mus musculus [28],150%
same,Weight change,Mus musculus [29],-16%
same,Weight change,Mus musculus [30],-3.6 g mouse-1
same,Average weight,Mus musculus [31],24.4 g mouse-1
same,Weight change,Mus musculus [32],-11%
same,Weight change,Mus musculus [33],-2.6 g mouse-1
same,ILS at 113 mg/kg,Mus musculus [34],112%
same,Average weight,Mus musculus [35],24 g mouse-1
same,Average weight,Mus musculus [36],24 g mouse-1
Nc1ccn([C@@H]2O[C@H](COP(=O)(O)O)[C@@H](O)[C@H]2O)c(=O)n1,IC50,B16,1.5 µM
same,IC50,L1210,0.35 µM
